This is an account of results in ChEMBL document CHEMBL2311322, “On scaffold hopping: challenges in the discovery of sulfated small molecules as mimetics of glycosaminoglycans” (Bioorg Med Chem Lett, 2013).

The source made the active and inactive calls. The rule behind the calls is not given here.

The term inhibition denotes how much of the control response was suppressed. The term IC50 denotes the midpoint of a concentration-inhibition curve. Read a high IC50 as weaker potency in that assay.

One test relates to Human alphaherpesvirus 1. Description: Binding affinity to Herpes simplex virus 1 recombinant Lys25-His332-truncated His6-tagged glycoprotein D expressed in Escherichia coli measured after 3 hrs by affinity co-electrophoretic analysis.
For test [1], the target named is Coagulation factor XI (Homo sapiens) (UniProt P03951). As to the kind of experiment: Inhibition of human coagulation factor 11a at 365 uM after 10 mins by spectrophotometric analysis. An outline of the steps: (§1)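 Chromogenic substrate hydrolysis screen against each coagulation protease (VIIa, IXa, Xa, XIa, XIIa), each with its appropriate substrate. Inhibitor was tested at a single concentration of 365 μM. Fractional residual activity was taken as the ratio of initial hydrolysis rates with and without inhibitor, read spectrophotometrically.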
Chain of Coagulation factor XI (Homo sapiens) (P03951 19-387 limits assumed): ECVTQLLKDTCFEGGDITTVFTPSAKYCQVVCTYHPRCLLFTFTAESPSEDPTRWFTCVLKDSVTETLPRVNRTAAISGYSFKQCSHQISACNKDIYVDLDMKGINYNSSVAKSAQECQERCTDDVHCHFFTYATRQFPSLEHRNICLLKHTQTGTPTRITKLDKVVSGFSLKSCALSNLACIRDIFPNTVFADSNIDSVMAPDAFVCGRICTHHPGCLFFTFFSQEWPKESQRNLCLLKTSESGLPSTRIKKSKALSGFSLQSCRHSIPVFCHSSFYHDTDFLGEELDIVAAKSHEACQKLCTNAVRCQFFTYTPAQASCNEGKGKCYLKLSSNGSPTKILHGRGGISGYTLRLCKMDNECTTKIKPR
Chain of Coagulation factor XI (Homo sapiens) (P03951 388-625 limits assumed): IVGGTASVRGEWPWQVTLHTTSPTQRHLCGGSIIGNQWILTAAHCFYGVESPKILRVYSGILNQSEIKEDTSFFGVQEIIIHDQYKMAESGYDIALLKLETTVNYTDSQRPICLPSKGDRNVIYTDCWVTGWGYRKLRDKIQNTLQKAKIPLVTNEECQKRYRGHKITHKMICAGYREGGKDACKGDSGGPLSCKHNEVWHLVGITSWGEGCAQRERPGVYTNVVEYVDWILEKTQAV

Test [2] has as its target T1, Coagulation factor XII (Homo sapiens) (UniProt P00748).
T1 sequence (whole entry): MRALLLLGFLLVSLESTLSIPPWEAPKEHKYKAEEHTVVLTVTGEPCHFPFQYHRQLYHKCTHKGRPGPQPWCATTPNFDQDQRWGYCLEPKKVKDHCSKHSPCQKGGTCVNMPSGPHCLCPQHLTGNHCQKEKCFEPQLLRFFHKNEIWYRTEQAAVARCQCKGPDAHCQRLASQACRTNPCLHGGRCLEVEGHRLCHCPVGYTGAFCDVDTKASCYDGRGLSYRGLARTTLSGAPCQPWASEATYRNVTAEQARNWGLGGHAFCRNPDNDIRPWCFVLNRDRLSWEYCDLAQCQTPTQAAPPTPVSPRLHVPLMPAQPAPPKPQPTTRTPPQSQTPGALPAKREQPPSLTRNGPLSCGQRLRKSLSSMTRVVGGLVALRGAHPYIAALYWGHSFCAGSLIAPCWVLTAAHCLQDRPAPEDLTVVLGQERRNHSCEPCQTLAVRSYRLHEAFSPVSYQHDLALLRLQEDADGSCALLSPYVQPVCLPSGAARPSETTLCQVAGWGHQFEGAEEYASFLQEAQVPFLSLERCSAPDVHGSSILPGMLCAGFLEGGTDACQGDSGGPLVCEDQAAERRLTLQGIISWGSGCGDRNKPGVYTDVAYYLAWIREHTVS
Description: Inhibition of human coagulation factor 12a using spectrozyme F12a as substrate at 365 uM after 10 mins by spectrophotometric analysis. In a few lines: as §1

For test [3], the target named is Coagulation factor X (Homo sapiens) (UniProt P00742). Description: Inhibition of human coagulation factor 10a using spectrozyme F10a as substrate at 365 uM after 10 mins by spectrophotometric analysis. In a few lines:
as §1

For test [4], the target named is Coagulation factor IX (Homo sapiens) (UniProt P00740). As to the kind of experiment: Inhibition of human coagulation factor 9a using spectrozyme F9a as substrate at 365 uM after 10 mins by spectrophotometric analysis. In a few lines: as §1
Chain of Coagulation factor IX (Homo sapiens) (P00740 47-191 limits assumed): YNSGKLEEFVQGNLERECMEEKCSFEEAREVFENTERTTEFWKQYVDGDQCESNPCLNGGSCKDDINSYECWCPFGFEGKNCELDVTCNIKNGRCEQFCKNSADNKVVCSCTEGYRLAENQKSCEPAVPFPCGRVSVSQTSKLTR
Chain of Coagulation factor IX (Homo sapiens) (P00740 227-461 limits assumed): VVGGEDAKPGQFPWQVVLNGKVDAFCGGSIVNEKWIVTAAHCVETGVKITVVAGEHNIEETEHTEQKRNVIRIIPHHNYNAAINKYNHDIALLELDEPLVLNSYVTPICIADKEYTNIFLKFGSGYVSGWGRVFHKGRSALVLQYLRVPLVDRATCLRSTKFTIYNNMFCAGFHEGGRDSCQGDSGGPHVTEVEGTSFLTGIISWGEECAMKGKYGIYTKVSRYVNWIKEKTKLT
For test [5], the target named is T2, Coagulation factor VII (Homo sapiens) (UniProt P08709).
T2 sequence (whole entry): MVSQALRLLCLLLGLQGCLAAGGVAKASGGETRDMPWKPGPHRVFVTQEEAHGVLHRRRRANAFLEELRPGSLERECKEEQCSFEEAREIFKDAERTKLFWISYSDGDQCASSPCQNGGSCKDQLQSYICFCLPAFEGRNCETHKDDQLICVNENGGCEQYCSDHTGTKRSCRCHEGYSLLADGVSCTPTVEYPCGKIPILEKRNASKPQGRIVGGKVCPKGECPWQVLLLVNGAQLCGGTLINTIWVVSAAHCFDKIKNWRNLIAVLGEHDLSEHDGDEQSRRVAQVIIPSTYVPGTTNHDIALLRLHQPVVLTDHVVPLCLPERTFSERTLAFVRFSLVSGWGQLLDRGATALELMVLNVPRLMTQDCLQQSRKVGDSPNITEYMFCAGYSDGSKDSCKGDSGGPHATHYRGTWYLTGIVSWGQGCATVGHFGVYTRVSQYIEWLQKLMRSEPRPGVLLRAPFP
Description: Inhibition of human coagulation factor 7a using spectrozyme 7a as substrate at 365 uM after 10 mins by spectrophotometric analysis. An outline of the steps:
as §1

Another test deals with Prothrombin (Homo sapiens, UniProt P00734). As to the kind of experiment: Inhibition of human alpha thrombin using spectrozyme TH as substrate. An outline of the steps:
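Chromogenic assay: initial rate of Spectrozyme TH hydrolysis read spectrophotometrically at pH 7.4 and 25 °C across a range of inhibitor concentrations. Fractional loss of initial rate plotted against log concentration and fitted to a logistic dose–response equation to give IC50.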

A further test deals with Plasma. As to the kind of experiment: Anticoagulant activity in human plasma assessed as inhibition of Cacl2-induced coagulation after 4 mins by fibrometric analysis. In kind it is functional. An outline of the steps:
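Human plasma clotting times were read on a fibrometer in both prothrombin time (PT) and activated partial thromboplastin time (APTT) formats, across a range of inhibitor concentrations. Trend lines of clotting time versus concentration gave the concentration needed to double clotting time (2×PT, 2×APTT).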

Chain of Coagulation factor X (Homo sapiens) (P00742 41-179 limits assumed): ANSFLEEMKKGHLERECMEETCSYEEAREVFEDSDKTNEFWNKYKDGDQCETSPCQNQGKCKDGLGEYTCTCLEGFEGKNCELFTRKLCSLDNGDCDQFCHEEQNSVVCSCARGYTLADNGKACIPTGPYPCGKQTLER
Chain of Coagulation factor X (Homo sapiens) (P00742 235-488 limits assumed): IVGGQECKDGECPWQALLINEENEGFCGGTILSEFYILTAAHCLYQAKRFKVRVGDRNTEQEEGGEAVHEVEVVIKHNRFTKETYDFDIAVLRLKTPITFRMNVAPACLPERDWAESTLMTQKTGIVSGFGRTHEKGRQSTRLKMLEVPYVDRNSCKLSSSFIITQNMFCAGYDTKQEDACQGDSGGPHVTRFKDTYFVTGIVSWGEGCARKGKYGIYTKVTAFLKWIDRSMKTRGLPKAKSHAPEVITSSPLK

As to `O=C(O)C1=C[C@H](O)[C@@H](OS(=O)(=O)O)[C@@H](O[C@H]2[C@H](O)[C@@H](NS(=O)(=O)O)[C@@H](O[C@H]3[C@H](O)[C@@H](OS(=O)(=O)O)[C@@H](O[C@H]4[C@H](O)[C@@H](NS(=O)(=O)O)[C@@H](O[C@H]5[C@H](O)[C@@H](OS(=O)(=O)O)[C@@H](O[C@H]6[C@H](OS(=O)(=O)O)[C@@H](NS(=O)(=O)O)[C@@H](O[C@H]7[C@H](O)[C@@H](OS(=O)(=O)O)[C@@H](O[C@H]8[C@H](O)[C@@H](NS(=O)(=O)O)[C@@H](O)O[C@@H]8COS(=O)(=O)O)O[C@H]7C(=O)O)O[C@@H]6COS(=O)(=O)O)O[C@H]5C(=O)O)O[C@@H]4COS(=O)(=O)O)O[C@H]3C(=O)O)O[C@@H]2COS(=O)(=O)O)O1`, the Activity in the test on Human alphaherpesvirus 1 worked out at 19 µM.
As to `O=C(Nc1ccc(OS(=O)(=O)O)cc1)c1cccc(N2C(=O)c3ccc(C(=O)Nc4ccc(OS(=O)(=O)O)cc4)cc3C2=O)c1`, the inhibition result in test [1] is “inactive”. Moreover, the inhibition in test [2], in test [3], in test [4] and in test [5] was > 20% in each case. The IC50 against Prothrombin was 286 µM.
With `N#Cc1c(SCC(=O)c2cccc(OS(=O)(=O)O)c2OS(=O)(=O)O)nc([N+](=O)[O-])c(C#N)c1-c1ccc(OCc2ccccc2)cc1`, the 2PT in the test with Plasma came out at 606 µM. In addition, in the test on Plasma, the 2aPTT worked out at 550 µM. Besides, the inhibition entry in test [1] is “Active”. Besides, the inhibition in test [2], in test [3], in test [4] and in test [5] was > 20% in each case. The molecule also displayed an IC50 against Prothrombin of 65.9 µM.
